# According to ChEMBL document CHEMBL1155221, “Identification of novel indanylsulfonamide guanylhydrazones as potent 5-HT6 serotonin receptor antagonists” (J Med Chem, 2009):
# Experiments:
# [1] = molecular target: T1, 5-hydroxytryptamine receptor 6 (Homo sapiens, UniProt P50406); assay: Inhibition of [3H]LSD binding to human recombinant 5HT6 receptor expressed in HEK293 cells at 100 nM after 60 mins by liquid scintillation counting; format: cell-based
# Procedure, shortened: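 Single-point competition at 100 nM test compound against [3H]-LSD on membranes from HEK-293 cells expressing recombinant human 5-HT6 receptor. Percent inhibition of radioligand binding reported.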
# [2] = molecular target: T1, 5-hydroxytryptamine receptor 6; assay: Displacement of [3H]LSD from human cloned 5HT6 receptor expressed in human HeLa cells; format: cell-based
# [3] = molecular target: T1, 5-hydroxytryptamine receptor 6; assay: Displacement of [3H]LSD from human recombinant 5HT6 receptor expressed in HEK293 cells after 60 mins by liquid scintillation counting; format: cell-based
# Procedure, shortened: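 Competition binding on membranes from HEK-293 cells expressing recombinant human 5-HT6 receptor, with [3H]-LSD as radioligand. […] Values are mean ± SEM of three experiments.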
# [4] = molecular target: T1, 5-hydroxytryptamine receptor 6; assay: Antagonist activity at human 5HT6 receptor expressed in HEK293F cells assessed as inhibition of 5-HT-stimulated cAMP production at […] after 30 mins by HTRF assay relative to (+/-)-6-chloro-N-(3-(1-methylpyrrolidin-3-yl)-1H-inden-5-yl)imidazo[2,1-b]thiazole-5-sulfonamide; format: functional, cell-based
# [5] = molecular target: T1, 5-hydroxytryptamine receptor 6; assay: Antagonist activity at human 5HT6 receptor expressed in HEK293F cells assessed as inhibition of 5-HT-stimulated cAMP production after 30 mins by HTRF assay; format: functional, cell-based
# Procedure, shortened: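 HEK-293F cells stably expressing human 5-HT6 receptor. Compounds were tested against 5-HT-stimulated cAMP production, with cAMP read by homogeneous time-resolved fluorescence (HTRF). Antagonism expressed as Imax and IC50. Data are mean ± SEM of three experiments.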
# [6] = molecular target: T2, Adrenergic receptor alpha-1 (Rattus norvegicus, UniProt P15823+P23944+P43140); assay: Inhibition of rat alpha 1 adrenoceptor
# T2 sequence (P15823 whole entry): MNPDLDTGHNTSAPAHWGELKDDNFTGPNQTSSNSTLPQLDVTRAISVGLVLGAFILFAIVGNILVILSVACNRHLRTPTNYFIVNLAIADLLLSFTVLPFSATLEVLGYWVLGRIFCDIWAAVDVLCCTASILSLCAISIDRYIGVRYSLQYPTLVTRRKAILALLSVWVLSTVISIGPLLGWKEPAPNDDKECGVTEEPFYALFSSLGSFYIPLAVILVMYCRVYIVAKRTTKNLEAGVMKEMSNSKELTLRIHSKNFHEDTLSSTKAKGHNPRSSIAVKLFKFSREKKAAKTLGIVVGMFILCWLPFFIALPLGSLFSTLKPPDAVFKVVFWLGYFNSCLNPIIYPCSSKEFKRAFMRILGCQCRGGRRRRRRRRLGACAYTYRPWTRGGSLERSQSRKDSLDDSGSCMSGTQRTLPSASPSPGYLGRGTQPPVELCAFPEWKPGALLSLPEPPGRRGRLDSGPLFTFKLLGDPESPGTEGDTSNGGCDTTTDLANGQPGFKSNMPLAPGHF
# T2 sequence (P23944 whole entry): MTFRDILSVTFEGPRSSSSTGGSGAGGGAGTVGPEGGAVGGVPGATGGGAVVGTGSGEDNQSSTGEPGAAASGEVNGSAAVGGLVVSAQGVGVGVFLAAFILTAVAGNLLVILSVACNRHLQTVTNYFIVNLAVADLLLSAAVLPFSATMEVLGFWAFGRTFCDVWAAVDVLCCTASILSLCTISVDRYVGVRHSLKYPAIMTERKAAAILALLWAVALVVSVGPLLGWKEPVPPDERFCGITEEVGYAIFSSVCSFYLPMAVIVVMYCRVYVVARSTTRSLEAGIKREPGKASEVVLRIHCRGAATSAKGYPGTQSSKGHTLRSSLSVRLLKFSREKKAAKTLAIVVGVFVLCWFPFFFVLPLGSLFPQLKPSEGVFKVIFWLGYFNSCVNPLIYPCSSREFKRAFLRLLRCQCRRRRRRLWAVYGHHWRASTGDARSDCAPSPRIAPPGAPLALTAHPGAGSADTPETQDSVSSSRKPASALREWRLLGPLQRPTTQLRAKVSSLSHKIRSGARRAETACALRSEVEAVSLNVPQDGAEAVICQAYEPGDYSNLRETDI
# T2 sequence (P43140 whole entry): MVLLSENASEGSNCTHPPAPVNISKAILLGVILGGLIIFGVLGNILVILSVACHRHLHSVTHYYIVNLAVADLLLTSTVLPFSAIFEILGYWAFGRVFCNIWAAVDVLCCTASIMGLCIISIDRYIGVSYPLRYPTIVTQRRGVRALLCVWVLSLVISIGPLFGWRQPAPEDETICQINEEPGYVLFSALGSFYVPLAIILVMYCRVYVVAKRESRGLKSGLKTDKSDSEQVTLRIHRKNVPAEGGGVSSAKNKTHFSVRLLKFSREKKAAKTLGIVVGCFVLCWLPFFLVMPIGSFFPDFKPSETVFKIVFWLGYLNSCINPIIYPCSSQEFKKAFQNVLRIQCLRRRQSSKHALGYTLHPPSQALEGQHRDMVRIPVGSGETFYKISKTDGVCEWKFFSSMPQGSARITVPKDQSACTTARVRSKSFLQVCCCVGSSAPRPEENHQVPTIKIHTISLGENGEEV
# [7] = molecular target: T3, Adrenergic receptor alpha-2 (Homo sapiens, UniProt P08913+P18825+P18089); assay: Inhibition of human alpha 2 adrenoceptor
# T3 sequence (P08913 whole entry): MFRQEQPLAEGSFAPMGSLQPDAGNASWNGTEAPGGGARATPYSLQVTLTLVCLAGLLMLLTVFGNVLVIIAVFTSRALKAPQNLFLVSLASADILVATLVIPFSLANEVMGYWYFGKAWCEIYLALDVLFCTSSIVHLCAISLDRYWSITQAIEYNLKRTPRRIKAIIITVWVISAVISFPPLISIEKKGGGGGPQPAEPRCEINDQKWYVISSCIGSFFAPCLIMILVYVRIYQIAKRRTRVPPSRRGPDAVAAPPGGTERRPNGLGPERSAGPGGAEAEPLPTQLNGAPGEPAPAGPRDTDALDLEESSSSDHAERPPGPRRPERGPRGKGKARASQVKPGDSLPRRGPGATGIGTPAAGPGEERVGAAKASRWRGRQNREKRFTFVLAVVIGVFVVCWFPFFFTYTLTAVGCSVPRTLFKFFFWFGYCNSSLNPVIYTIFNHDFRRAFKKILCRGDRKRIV
# T3 sequence (P18825 whole entry): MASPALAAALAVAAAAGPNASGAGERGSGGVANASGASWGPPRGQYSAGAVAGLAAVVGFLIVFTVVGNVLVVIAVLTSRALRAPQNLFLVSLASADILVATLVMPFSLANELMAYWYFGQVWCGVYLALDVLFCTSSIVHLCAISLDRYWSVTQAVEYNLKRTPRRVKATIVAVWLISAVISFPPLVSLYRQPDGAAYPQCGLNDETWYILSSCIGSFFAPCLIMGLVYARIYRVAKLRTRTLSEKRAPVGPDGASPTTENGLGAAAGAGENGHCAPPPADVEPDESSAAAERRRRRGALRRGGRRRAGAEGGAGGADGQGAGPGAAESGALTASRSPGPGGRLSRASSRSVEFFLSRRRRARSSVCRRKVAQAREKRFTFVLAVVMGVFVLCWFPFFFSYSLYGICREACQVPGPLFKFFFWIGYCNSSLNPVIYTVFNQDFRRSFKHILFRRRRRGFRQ
# T3 sequence (P18089 whole entry): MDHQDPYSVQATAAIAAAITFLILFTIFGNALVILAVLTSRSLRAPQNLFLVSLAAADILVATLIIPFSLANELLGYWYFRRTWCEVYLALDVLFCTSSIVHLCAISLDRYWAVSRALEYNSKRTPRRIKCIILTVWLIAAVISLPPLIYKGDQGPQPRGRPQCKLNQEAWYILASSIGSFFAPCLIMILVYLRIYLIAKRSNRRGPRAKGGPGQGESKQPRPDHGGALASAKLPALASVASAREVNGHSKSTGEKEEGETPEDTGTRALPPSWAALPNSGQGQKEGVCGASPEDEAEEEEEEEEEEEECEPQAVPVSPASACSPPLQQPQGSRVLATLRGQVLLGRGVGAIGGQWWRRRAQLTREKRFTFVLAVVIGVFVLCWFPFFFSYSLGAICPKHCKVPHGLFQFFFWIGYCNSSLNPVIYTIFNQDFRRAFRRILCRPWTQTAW
# [8] = molecular target: T4, 5-hydroxytryptamine receptor 2C (Homo sapiens, UniProt P28335); assay: Inhibition of human 5HT2C receptor
# T4 sequence (P28335 whole entry): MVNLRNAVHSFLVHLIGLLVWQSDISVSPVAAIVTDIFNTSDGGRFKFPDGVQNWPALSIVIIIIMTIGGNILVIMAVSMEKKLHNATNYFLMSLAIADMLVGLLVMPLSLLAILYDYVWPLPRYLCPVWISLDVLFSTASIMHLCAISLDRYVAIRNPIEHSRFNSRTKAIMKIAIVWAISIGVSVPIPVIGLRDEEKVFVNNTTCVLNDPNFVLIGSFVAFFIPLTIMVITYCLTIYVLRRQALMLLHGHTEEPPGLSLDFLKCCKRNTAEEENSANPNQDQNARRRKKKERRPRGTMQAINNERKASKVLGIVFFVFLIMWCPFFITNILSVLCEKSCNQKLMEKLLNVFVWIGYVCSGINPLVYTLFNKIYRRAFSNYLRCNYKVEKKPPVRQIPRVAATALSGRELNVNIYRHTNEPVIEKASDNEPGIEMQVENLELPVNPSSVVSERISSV
# [9] = molecular target: Sodium-dependent serotonin transporter (Homo sapiens, UniProt P31645); assay: Inhibition of human SERT
# Sodium-dependent serotonin transporter, sequence (P31645 whole entry): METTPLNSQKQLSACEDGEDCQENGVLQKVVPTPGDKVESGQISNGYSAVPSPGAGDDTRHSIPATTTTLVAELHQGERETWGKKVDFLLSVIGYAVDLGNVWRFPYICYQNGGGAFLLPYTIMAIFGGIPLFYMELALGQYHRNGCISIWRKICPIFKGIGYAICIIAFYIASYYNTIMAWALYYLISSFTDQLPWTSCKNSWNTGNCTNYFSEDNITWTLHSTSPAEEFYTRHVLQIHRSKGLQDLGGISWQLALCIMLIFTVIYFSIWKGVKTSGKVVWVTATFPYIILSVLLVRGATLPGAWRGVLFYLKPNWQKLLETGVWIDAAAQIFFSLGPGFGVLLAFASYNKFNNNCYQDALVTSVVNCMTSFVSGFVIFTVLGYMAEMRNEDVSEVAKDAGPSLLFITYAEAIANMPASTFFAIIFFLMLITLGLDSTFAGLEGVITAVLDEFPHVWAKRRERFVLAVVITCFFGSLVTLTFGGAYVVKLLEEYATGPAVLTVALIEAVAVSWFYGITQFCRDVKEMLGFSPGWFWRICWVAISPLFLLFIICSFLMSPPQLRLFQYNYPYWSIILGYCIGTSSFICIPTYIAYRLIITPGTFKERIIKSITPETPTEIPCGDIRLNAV
# [10] = molecular target: T5, 5-hydroxytryptamine receptor 1A (Homo sapiens, UniProt P08908); assay: Inhibition of human 5HT1A receptor
# T5 sequence (P08908 whole entry): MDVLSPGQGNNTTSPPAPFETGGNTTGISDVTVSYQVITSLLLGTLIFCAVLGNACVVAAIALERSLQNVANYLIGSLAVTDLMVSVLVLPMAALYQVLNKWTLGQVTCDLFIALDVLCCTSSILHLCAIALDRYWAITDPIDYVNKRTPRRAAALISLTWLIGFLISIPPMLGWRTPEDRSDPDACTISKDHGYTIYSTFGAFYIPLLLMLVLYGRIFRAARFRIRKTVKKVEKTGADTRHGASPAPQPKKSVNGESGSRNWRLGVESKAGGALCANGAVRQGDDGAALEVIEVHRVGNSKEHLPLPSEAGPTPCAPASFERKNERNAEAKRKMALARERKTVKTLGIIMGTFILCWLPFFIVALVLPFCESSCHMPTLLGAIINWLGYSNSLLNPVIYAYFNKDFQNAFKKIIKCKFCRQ
# T1 sequence (P50406 whole entry): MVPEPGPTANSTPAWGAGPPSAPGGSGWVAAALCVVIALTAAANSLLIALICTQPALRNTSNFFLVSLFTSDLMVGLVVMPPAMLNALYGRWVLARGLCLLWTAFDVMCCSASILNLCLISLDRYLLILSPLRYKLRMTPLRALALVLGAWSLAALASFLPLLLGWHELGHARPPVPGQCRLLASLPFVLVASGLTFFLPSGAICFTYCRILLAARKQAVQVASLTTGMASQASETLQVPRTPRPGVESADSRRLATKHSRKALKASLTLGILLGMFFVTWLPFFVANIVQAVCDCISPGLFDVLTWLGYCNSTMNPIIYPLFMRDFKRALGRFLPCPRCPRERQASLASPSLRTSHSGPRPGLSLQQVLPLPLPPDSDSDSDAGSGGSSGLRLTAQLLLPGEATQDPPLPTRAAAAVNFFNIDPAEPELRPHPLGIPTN
inhibition [1] [%],Ki [3] [nM],Imax [4] [%],IC50 [5] [nM],SMILES,also measured
2,–,–,–,N=C(N)N/N=C1\CCc2c(NS(=O)(=O)c3c(Cl)nc4sccn34)cccc21,–
–,–,–,–,COc1ccc(S(=O)(=O)Nc2ccc3[nH]cc(/C(C)=N/NC(=N)N)c3c2)cc1,Ki [2]: 1 nM
> 80,2.2,173,176,O=S(=O)(Nc1ccc2c(c1)/C(=N/NC1=NCCN1)CC2)c1c(Cl)nc2sccn12,IC50 [6]: > 1000 nM; IC50 [7]: > 1 ×10⁴ nM; IC50 [8]: > 10000 nM; IC50 [9]: > 10000 nM
> 80,62,127,53,Cl.N=C(N)N/N=C1\CCc2ccc(NS(=O)(=O)c3ccc4ccccc4c3)cc21,IC50 [7]: > 1000 nM; IC50 [10]: > 1000 nM
> 80,26,187,581,CN1CCOc2ccc(S(=O)(=O)Nc3ccc4c(c3)/C(=N/NC(=N)N)CC4)cc21,IC50 [10]: > 1000 nM
–,–,–,–,C/C(=N\NC(=N)N)c1cn(S(=O)(=O)c2c(Cl)nc3sccn23)c2ccccc12,Ki [2]: ≤ 8 nM
> 80,70,–,–,CN1CCOc2ccc(S(=O)(=O)Nc3ccc4c(c3)/C(=N\NC3=NCCN3)CC4)cc21,–
77,–,–,–,CC1(C)C/C(=N\NC2=NCCN2)c2cc(NS(=O)(=O)c3c(Cl)nc4sccn34)ccc21,–
